Test results reported in paper PMC4306711 (The Journal of General Physiology, 2015).
Where two headings read alike, the source gives them in different places.

Assays:
[1] = target: rNav1.2a/Kv2.1 VSD IV chimera L1630A; details: read-out: apparent KD, VSD IV chimera L1630A, ref Bosmans et al., 2008; cited from earlier work
[2] = tested on: rNav1.2a/Kv2.1 VSD IV paddle chimera; details: electrophysiology; ref Bosmans et al., 2008; cited from earlier work
[3] = tested on: rNav1.2a/Kv2.1 VSD IV paddle chimera; assay type: cell-based, rat
[4] = tested on: isolated rNav1.2a VSD II paddle motif; assay: SPR with immobilized rNav1.2a VSD II paddle peptide; assay type: binding, rat; details: up to 20 µM toxin, 25°C
[5] = tested on: isolated rNav1.2a VSD IV paddle motif; assay: SPR with immobilized rNav1.2a VSD IV paddle peptide; assay type: binding, rat; details: 50 fmol peptide, heterogeneous ligand model, n = 3
Summary of the method: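 Biotinylated synthetic VSD IV paddle peptide (~50 fmol) captured on neutravidin amine-coupled to a CM5 chip. Run at 25°C in 50 mM phosphate, pH 7.2. Toxin at 15–2,000 nM injected at 20 µl/min after a steady baseline; control flow cell subtracted; regenerated with 1 M NaCl (15 s, 30 µl/min). Bulk signal excluded, then fitted to a two-site heterogeneous ligand model; n = 3, mean ± SD.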

[6] = tested on: rNav1.2a/Kv2.1 VSD II paddle chimera; details: ref Bosmans et al., 2008; cited from earlier work
[7] = tested on: rNav1.2a/Kv2.1 VSD IV R1629A/L1630A paddle chimera; assay type: cell-based, rat; details: 100 nM AaHII; holding −10 mV, 300-ms step after −150 mV, tail −150 mV
[8] = target: rNav1.2a/Kv2.1 VSD IV chimera R1629A; details: read-out: apparent KD, VSD IV chimera R1629A, ref Bosmans et al., 2008; cited from earlier work
rNav1.2a = details: cited from earlier work
Kv1.1 = details: ref Crest et al., 1992; cited from earlier work
Kv1.3 = details: ref Crest et al., 1992; cited from earlier work
Nav channel = details: ref Crest et al., 1992; cited from earlier work
[9] = tested on: rNav1.2a/Kv2.1 VSD II paddle chimera; assay type: cell-based, rat
WT rKv2.1 = assay: Two-electrode voltage-clamp of WT rKv2.1 in Xenopus oocytes; assay type: cell-based, rat; details: 1 µM toxin; 300-ms depolarization to 0 mV, holding −90 mV, tail −60 mV
[10] = SPR, Biacore T200, 25°C, pH 7.2, 15–2,000 nM, mean ± SD

AaHII: α-scorpion toxin from Androctonus australis Hector
Kd [1]: 205 ± 23 nM | binding to VSD IV paddle (rNav1.2a/Kv2.1 chimeras) [2]: shown to bind to the VSD IV paddle motif in rNav1.2a | inhibition of WT rNav1.2a/Kv2.1 VSD IV chimera compared with double mutant ([3]; 100 nM AaHII): influenced to a much lesser extent | SPR effect on VSD II paddle motif at high toxin concentration [4]: did not notice an effect | dissociation rate constant kd1 [5, 10]: 0.000979 ± 0.00014 s⁻¹ | dissociation rate constant kd2 [5, 10]: 0.0281 ± 0.0058 s⁻¹ | high affinity KD1 (kd1/ka1) [5, 10]: 479 ± 241 nM | RUmax1 ([5]; high affinity site): 135 | RUmax2 ([5]; lower affinity site): 23 | interaction with rNav1.2a/Kv2.1 VSD II paddle chimera [6]: no interaction was observed | inhibition of R1629A/L1630A double mutant chimera [7]: strongly inhibits the double mutant | Kd [8]: 235 ± 24 nM | Kd (rNav1.2a; read-out: affinity for WT rNav1.2a, WT rNav1.2a, ref Wang et al., 2011): ~5 nM

kaliotoxin [KTX]
Kv1.1 pore block (Kv1.1): blocks | Kv1.3 pore block (Kv1.3): blocks | influence on Nav channel function (Nav channel): does not influence Nav channel function

CssIV: β-scorpion toxin from Centruroides suffusus suffusus
influence on VSD IV chimera ([3]; 1 µM toxin, n = 3, holding −90 mV, tail −60 mV): does not influence the VSD IV chimera | depolarizing shift in V1/2, VSD II chimera ([9]; 1 µM toxin, Boltzmann fit, n = 3, holding −90 mV, tail −60 mV): ~14 mV | V1/2 in the presence of toxin, VSD II chimera ([9]; 1 µM toxin, control 33 ± 2 mV, mean ± SEM, n = 3, holding −90 mV, tail −60 mV): 47 ± 1 mV | concentration required to begin inhibiting the rNav1.2a/Kv2.1 VSD II paddle chimera ([9]; Xenopus oocytes, ∼22°C): 1 µM

AaHI: α-scorpion toxin from Androctonus australis Hector
effect on WT Kv2.1 K^+ current (WT rKv2.1): insensitive | voltage-dependent K^+ current inhibition, VSD IV paddle chimera ([3]; 100 nM toxin, 300-ms depolarization, holding −90 mV): robust voltage-dependent K^+ current inhibition | depolarizing shift in midpoint (V1/2), VSD IV paddle chimera ([3]; 100 nM toxin, Boltzmann fit, n = 3, holding −90 mV, tail −60 mV): ~15 mV

B1: TsVII: β-scorpion toxin from the Brazilian scorpion Tityus serrulatus (protein, UniProt P15226 21-81, looked up)
Beta-mammal/insect toxin Ts1: KEGYLMDHEGCKLSCFIRPSGYCGRECGIKKGSSGYCAWPACYCYGLPNWVKVWDRATNKC
modifications: ends and bridges not checked
binding to VSD IV paddle (rNav1.2a/Kv2.1 chimeras) [2]: can also bind to the VSD IV paddle | Kd (rNav1.2a; read-out: apparent KD, rNav1.2a, ref Bosmans et al., 2008): 25 to 121 nM
